ChEMBL document CHEMBL2040734, “Benzothiazoles: search for anticancer agents” (2012)

Experiments:
Assay type in all cases: functional
[1] = system: SNB-19; assay: Cytotoxicity against human SNB19 cells assessed as cell growth at 100 uM after 48 hrs by sulforhodamine B assay; conditions: SNB-19, 48 h, read-out: Activity
[2] = system: LOX IMVI; assay: Cytotoxicity against human LOXIMVI cells assessed as cell growth at 1 uM after 48 hrs by sulforhodamine B assay; conditions: read-out: Activity
[3] = system: EKVX; assay: Cytotoxicity against human EKVX cells assessed as cell growth at 10 uM after 48 hrs by sulforhodamine B assay; conditions: read-out: Activity
Outline: (§1)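 Five-dose NCI panel run at 0.01, 0.1, 1, 10 and 100 µM. Cells were in RPMI 1640 with 5% FBS and 2 mM L-glutamine, seeded at 5000–40,000 cells/well and pre-incubated 24 h. Drug was diluted from a DMSO stock into medium with 50 µg/ml gentamicin. Exposure was 48 h at 37 °C, 5% CO2. Cells were fixed with cold TCA and stained with 0.4% SRB, read at 515 nm. Percent growth came from time-zero, control and test absorbances.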

[4] = system: PC-3; assay: Cytotoxicity against human PC3 cells assessed as cell growth at 1 uM after 48 hrs by sulforhodamine B assay; conditions: PC-3, 48 h, read-out: Activity
[5] = system: SF-539; assay: Cytotoxicity against human SF539 cells assessed as cell growth at 10 '-5 M after 48 hrs by sulforhodamine B assay; conditions: SF-539, 48 h, read-out: Activity
[6] = system: SW-620; assay: Cytotoxicity against human SW620 cells assessed as cell growth at 10 uM after 48 hrs by sulforhodamine B assay; conditions: SW-620, 48 h, read-out: Activity
[7] = system: U-251; assay: Cytotoxicity against human U251 cells assessed as cell growth at 10 uM after 48 hrs by sulforhodamine B assay; conditions: U-251, 48 h, read-out: Activity
[8] = system: SN12C; assay: Growth inhibition of human SN12C cells after 48 hrs by sulforhodamine B assay; conditions: for CC50: read-out: LC50 (the source's name)
Outline: (§2)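 Adherent NCI-60 lines were grown in RPMI 1640 with 5% FBS and 2 mM L-glutamine, plated at 5000–40,000 cells/well and preincubated 24 h. They were then exposed to five concentrations (0.01–100 µM, from a DMSO stock) for 48 h at 37 °C, 5% CO2. Cells were fixed with cold TCA (10% final, 60 min, 4 °C) and stained with 0.4% SRB. Dye was solubilized in 10 mM Tris base and A515 read. GI50 was derived from time-zero, control and treated absorbances.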

[9] = system: OVCAR-8; assay: Cytotoxicity against human OVCAR8 cells assessed as cell growth at 0.01 uM after 48 hrs by sulforhodamine B assay; conditions: OVCAR-8, 48 h, read-out: Activity
[10] = system: 786-0; assay: Cytotoxicity against human 786-0 cells assessed as cell growth at 10 uM after 48 hrs by sulforhodamine B assay; conditions: 786-0, 48 h, read-out: Activity
Outline: (§3)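 NCI-60 five-dose screen. Cells were grown in RPMI 1640 with 5% FBS and 2 mM L-glutamine and preincubated 24 h. Compound (DMSO stock) was tested at 0.01, 0.1, 1, 10 and 100 µM for 48 h at 37 °C. Cells were fixed in situ with cold TCA (final 10%) and stained with 0.4% SRB. A515 was read, and percent growth was calculated against time-zero and control plates.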

[11] = system: HCC 2998; assay: Cytotoxicity against human HCC2998 cells assessed as cell growth at 1 uM after 48 hrs by sulforhodamine B assay; conditions: HCC 2998, 48 h, read-out: Activity; outline: as §1
[12] = system: SF-295; assay: Growth inhibition of human SF295 cells after 48 hrs by sulforhodamine B assay; conditions: SF-295, 48 h; for CC50: read-out: LC50 (the source's name); outline: as §2
[13] = system: OVCAR-3; assay: Cytotoxicity against human OVCAR3 cells assessed as cell growth at 10 uM after 48 hrs by sulforhodamine B assay; conditions: OVCAR-3, 48 h, read-out: Activity
[14] = system: SN12C; assay: Cytotoxicity against human SN12C cells assessed as cell growth at 10 '-5 M after 48 hrs by sulforhodamine B assay; conditions: read-out: Activity
[15] = system: MOLT-4; assay: Cytotoxicity against human MOLT4 cells assessed as cell growth at 100 uM after 48 hrs by sulforhodamine B assay; conditions: MOLT-4, 48 h, read-out: Activity
[16] = system: SR; assay: Cytotoxicity against human SR cells assessed as cell growth at 0.1 uM after 48 hrs by sulforhodamine B assay; conditions: read-out: Activity
[17] = system: SF-539; assay: Cytotoxicity against human SF539 cells assessed as cell growth at 10 uM after 48 hrs by sulforhodamine B assay; conditions: SF-539, 48 h, read-out: Activity
[18] = system: SF-539; assay: Cytotoxicity against human SF539 cells assessed as cell growth at 0.01 uM after 48 hrs by sulforhodamine B assay; conditions: SF-539, 48 h, read-out: Activity
[19] = system: LOX IMVI; assay: Cytotoxicity against human LOXIMVI cells assessed as cell growth at 10 uM after 48 hrs by sulforhodamine B assay; conditions: read-out: Activity
[20] = system: SR; assay: Cytotoxicity against human SR cells assessed as cell growth at 100 uM after 48 hrs by sulforhodamine B assay; conditions: read-out: Activity
[21] = system: Malme-3M; assay: Cytotoxicity against human MALME-3M cells assessed as cell growth at 10 uM after 48 hrs by sulforhodamine B assay; conditions: read-out: Activity
[22] = system: DU-145; assay: Cytotoxicity against human DU145 cells assessed as cell growth at 0.1 uM after 48 hrs by sulforhodamine B assay; conditions: DU-145, 48 h, read-out: Activity; outline: as §3
[23] = system: NCI-H460; assay: Cytotoxicity against human NCI-H460 cells assessed as cell growth at 0.1 uM after 48 hrs by sulforhodamine B assay; conditions: NCI-H460, 48 h, read-out: Activity
[24] = system: OVCAR-5; assay: Cytotoxicity against human OVCAR5 cells assessed as cell growth at 100 uM after 48 hrs by sulforhodamine B assay; conditions: OVCAR-5, 48 h, read-out: Activity
[25] = system: IGROV-1; assay: Growth inhibition of human IGROV1 cells after 48 hrs by sulforhodamine B assay; conditions: IGROV-1, 48 h; outline: as §2
[26] = system: MDA-MB-468; assay: Cytotoxicity against human MDA-MB-468 cells assessed as cell growth at 10 '-5 M after 48 hrs by sulforhodamine B assay; conditions: MDA-MB-468, 48 h, read-out: Activity
[27] = system: UACC-62; assay: Cytotoxicity against human UACC62 cells assessed as cell growth at 1 uM after 48 hrs by sulforhodamine B assay; conditions: UACC-62, 48 h, read-out: Activity
[28] = system: HT-29; assay: Cytotoxicity against human HT-29 cells assessed as cell growth at 10 uM after 48 hrs by sulforhodamine B assay; conditions: HT-29, 48 h, read-out: Activity; outline: as §1
[29] = system: M14; assay: Cytotoxicity against human M14 cells assessed as cell growth at 10 uM after 48 hrs by sulforhodamine B assay; conditions: M14, 48 h, read-out: Activity
[30] = system: SNB-75; assay: Cytotoxicity against human SNB75 cells assessed as cell growth at 1 uM after 48 hrs by sulforhodamine B assay; conditions: SNB-75, 48 h, read-out: Activity
[31] = system: LOX IMVI; assay: Cytotoxicity against human LOXIMVI cells assessed as cell growth at 10 '-5 M after 48 hrs by sulforhodamine B assay; conditions: read-out: Activity
[32] = system: SF-295; assay: Cytotoxicity against human SF295 cells assessed as cell growth at 1 uM after 48 hrs by sulforhodamine B assay; conditions: SF-295, 48 h, read-out: Activity

Structure (SMILES) | growth at 100 µM [1] [%] | growth at 1 µM [2] [%] | growth at 10 µM [3] [%] | growth at 1 µM [4] [%] | growth at 10 µM [5] [%] | growth at 10 µM [6] [%] | growth at 10 µM [7] [%] | TGI [8] [µM] | CC50 [8] [µM] | growth at 0.01 µM [9] [%] | growth at 10 µM [10] [%] | growth at 1 µM [11] [%] | GI50 [12] [µM] | TGI [12] [µM] | CC50 [12] [µM] | growth at 10 µM [13] [%] | growth at 10 µM [14] [%] | growth at 100 µM [15] [%] | growth at 0.1 µM [16] [%] | growth at 10 µM [17] [%] | further results
Cc1ccc2nc(Nc3c(C)cccc3C)sc2c1 | 30 | 62 | 39 | 68 | 45.3 | 22 | 63 | > 100 | > 100 | 103 | 56 | 70 | 0.725 | > 100 | > 100 | 52 | 50 | 86 | 99 | 57 | growth at 0.01 µM [18]: 99%; growth at 10 µM [19]: 23%; growth at 100 µM [20]: 22%; growth at 10 µM [21]: 45%; growth at 0.1 µM [22]: 102%; growth at 0.1 µM [23]: 103%; growth at 100 µM [24]: 78%; GI50 [25]: 4.16 µM; LC50 (50% net cell kill) [25]: > 100 µM; TGI [25]: > 100 µM; growth at 10 µM [26]: 2.04%; growth at 1 µM [27]: 52%; growth at 10 µM [28]: 10%; growth at 10 µM [29]: 42%; growth at 1 µM [30]: 52%; growth at 10 µM [31]: 24.7%; growth at 1 µM [32]: 44%
Clc1cccc(Cl)c1Nc1nc2cccc(Cl)c2s1 | -63 | 55 | -89 | 38 | -47.5 | -86 | -84 | 2.12 | 4.85 | 101 | -93 | 70 | 0.459 | 1.9 | 4.96 | -96 | -71.5 | -23 | 101 | -81 | GI50 [8]: 0.772 µM; growth at 0.01 µM [18]: 97%; growth at 10 µM [19]: -83%; growth at 100 µM [20]: -32%; growth at 10 µM [21]: -84%; growth at 0.1 µM [22]: 102%; growth at 0.1 µM [23]: 96%; growth at 100 µM [24]: -96%; GI50 [25]: 1.12 µM; LC50 (50% net cell kill) [25]: 8.96 µM; TGI [25]: 3.17 µM; growth at 10 µM [26]: -25.6%; growth at 1 µM [27]: 51%; growth at 10 µM [28]: -71%; growth at 10 µM [29]: -68%; growth at 1 µM [30]: 46%; growth at 10 µM [31]: -88.3%; growth at 1 µM [32]: 33%
